The source made the active and inactive calls. The rule behind the calls is not given here.
Columns and labels:
Jurkat [1] = test: Inhibition of TNF-alpha-induced necroptosis in FADD-deficient human Jurkat T cells; type: functional, cell-based
Method in brief: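 FADD-deficient variant of human Jurkat T cells given 10 ng/mL human TNF-α alongside increasing test compound concentrations for 24 h. Viability read by ATP-based assay; EC50 from the concentration series.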

L929 [2] = test: Inhibition of necroptosis in zVAD-induced mouse L929 cells assessed as cell viability at 30 uM after 24 hrs; type: functional, cell-based
Method in brief: (§1)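 FADD-deficient Jurkat, L929 and mouse adult lung fibroblast cells exposed 24 hr to 10 ng/mL human TNF-α and/or 100 µM zVAD.fmk, with compound at 30 µM. ATP-based viability, normalized to compound-treated cells without necroptotic stimulus (100%); N = 2, standard deviation.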

L929 [3] = test: Inhibition of necroptosis in TNF-alpha-induced mouse L929 cells assessed as cell viability at 30 uM after 24 hrs; type: functional, cell-based; method in brief: as §1
Jurkat [4] = test: Inhibition of necroptosis in TNF-alpha-induced human Jurkat T cells assessed as cell viability at 30 uM after 24 hrs; type: functional, cell-based; method in brief: as §1
Mus musculus = species on record: Mus musculus; test: Inhibition of necroptosis in zVAD-induced mouse fibroblast assessed as cell viability at 30 uM after 24 hrs; type: functional; method in brief: as §1
[5] = Metabolic stability assessed as half life in mouse liver microsomes; type: ADME, Microsome
Method in brief: (§2)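 Pooled mouse liver microsomes (0.5 mg/mL protein) with 3 µM final compound and 1 mM NADPH, sampled at 0, 5, 15, 30, 60 min; no-NADPH incubation as negative control. Methanol quench, LC/MS (N=3) against internal standard; ln peak-area ratio vs time slope gives k, t1/2 = 0.693/k, CLint = V(0.693)/t1/2.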

[6] = Intrinsic clearance in mouse liver microsome; type: ADME; conditions: liver microsomes; method in brief: as §2

Compound | EC50 (Jurkat [1]) | other results
CCn1c(Br)ccc1C(=O)NCc1c(F)cccc1Cl | 2400 nM | –
CC(C)n1c(C#N)ccc1C(=O)NCc1c(F)cccc1Cl | 1400 nM | –
Cn1c(C#N)ccc1S(=O)(=O)NCc1c(F)cccc1Cl | > 20000 nM | –
CC(c1ccccc1)n1cccc1C(=O)NCc1c(F)cccc1Cl (centres undefined) | > 20000 nM | –
CCCCC(NC(=O)c1cccn1C(C)C)c1c(F)cccc1Cl (racemic) | > 20000 nM | –
CN1C(=O)C(Cc2c[nH]c3ccccc23)NC1=S (racemic) [NECROSTATIN] | 50 nM | Activity (L929 [2]): Active; Activity (L929 [3]): Active; Activity (Jurkat [4]): Active; Activity (Mus musculus): Active
Cc1ccn(C)c1C(=O)NCc1c(F)cccc1Cl | > 20000 nM | –
O=C(NCc1c(F)cccc1Cl)c1ccc[nH]1 | > 20000 nM | –
Cn1c(C#N)ccc1C(=O)NCc1c(F)cccc1Cl | 340 nM | –
Cc1cc[nH]c1C(=O)NCc1c(F)cccc1Cl | 4900 nM | –
CC(C)n1cccc1C(=O)NCc1c(F)cccc1Cl | 440 nM | –
CC(C)n1cccc1C(=O)N[C@H](C)c1c(F)cccc1Cl | > 20000 nM | –
O=C(NCc1c(F)cccc1Cl)c1cccn1Cc1ccccc1 | > 20000 nM | –
CN(Cc1c(F)cccc1Cl)C(=O)c1cccn1C | > 20000 nM | –
CC(NC(=O)c1cccn1C(C)C)c1c(F)cccc1Cl (racemic) | 2100 nM | –
CCn1c(C#N)ccc1C(=O)NCc1c(F)cccc1Cl | 1900 nM | –
Cn1c(Cl)ccc1C(=O)NCc1c(F)cccc1Cl | 740 nM | –
CC(C)n1cccc1C(=O)N[C@@H](C)c1c(F)cccc1Cl | 520 nM | –
Cn1cccc1C(=O)NCc1c(F)cccc1Cl | 900 nM | –
C[C@H](NC(=O)c1snnc1C1CC1)c1c(F)cccc1Cl | – | half-life [5]: 0.542 h; Activity (L929 [2]): Active; Activity (L929 [3]): Active; Activity (Jurkat [4]): Active; Activity (Mus musculus): Active; microsomal CLint [6]: 42.6 µL/min/mg
Cn1cc(C#N)cc1C(=O)NCc1c(F)cccc1Cl | > 20000 nM | –
Cc1ccccc1C(=O)NCc1c(F)cccc1Cl | – | half-life [5]: 3.23 h; microsomal CLint [6]: 7.13 µL/min/mg
Cc1ccn(C(C)C)c1C(=O)NCc1c(F)cccc1Cl | 7800 nM | –
CC(C)n1cc(C#N)cc1C(=O)NCc1c(F)cccc1Cl | > 20000 nM | –

— ChEMBL document CHEMBL1143090, “Structure-activity relationship and liver microsome stability studies of pyrrole necroptosis inhibitors” (Bioorg Med Chem Lett, 2008)
